{"source": "paper PMC11982377", "about": "(Communications Biology, 2025)", "key": {"WDR5": {"tested_on": "WDR5", "settings": "MV4-11 cells ref 34; cited from earlier work"}, "Sf9 cells": {"tested_on": "Sf9 cells", "experiment": "PROTAC cellular permeability and distribution measured by LCMS", "assay_type": "in vitro ADME, Spodoptera frugiperda", "settings": "10 µM, 24 h"}, "sfWDS [1]": {"biological_target": "T1, sfWDS (Spodoptera frugiperda, UniProt A0A2H1VC02)", "experiment": "In vitro ubiquitination", "assay_type": "biochemical", "settings": "listed as MS67"}, "sfWDS [2]": {"biological_target": "T1, sfWDS", "experiment": "Sf9 cell degradation assay", "assay_type": "cell-based", "settings": "Sf9 cells", "method_in_brief": "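Sf9 cells in ESF921 medium, split into 1e6-cell aliquots and treated 24 h with test compound or DMSO. For sfWDS, some treatments at 10 μM ± bortezomib 10 μM. Lysed in Tris-SDS, then acetone precipitation, urea reduction/alkylation, Trypsin/LysC digest and MCX cleanup. Stable-isotope peptide standards spiked in; targeted MS. Signal normalised to isotope and total peptide, as % of DMSO. n = 4. Dose-response by 4-parameter fit.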"}}, "note": "Entries after “also recorded” stand apart in the source; their conditions may differ.", "data": [{"compound": "Cc1ncsc1-c1ccc([C@H](C)NC(=O)[C@@H]2C[C@@H](O)CN2C(=O)[C@@H](NC(=O)CNC(=O)c2ccc(F)c(-c3ccc(N4C[C@@H](C)N(C)[C@@H](C)C4)c(NC(=O)c4c[nH]c(=O)cc4C(F)(F)F)c3)c2)C(C)(C)C)cc1", "note": "[Compound 12]", "values": [{"measurement": "Dmax, degradation of WDR5", "setting": "WDR5", "result": 94, "unit": "%"}, {"measurement": "PROTAC in cells (of total PROTAC recovery, cells vs media)", "setting": "Sf9 cells", "result": "only detected at very low intracellular levels"}, {"measurement": "IVQ Y/N (ubiquitination of sfWDS)", "setting": "sfWDS [1]", "result": "polyubiquitination of sfWDS was observed in a dose-dependent manner"}, {"measurement": "degradation of sfWDS in cell", "setting": "sfWDS [2]", "result": "did not demonstrate in cell degradation"}, {"measurement": "degradation of sfWDS in cell", "setting": "sfWDS [2]; listed as MS67", "result": "failed to prompt degradation of sfWDS; also recorded: did not show degradation in cells"}]}]}
